Measurements from ChEMBL document CHEMBL3046177, “Plant growth inhibitory activity of p-hydroxyacetophenones and tremetones from Chilean endemic Baccharis species and some analogous: a comparative study” (J Agric Food Chem, 2002).
pIC50: −log10 of the molar value. Active and inactive are the calls of the source. The calls are words filed in the database; no cut-off is given here.

Assays:
Physalis ixocarpa [1] = experiment: Phytotoxicity against Physalis ixocarpa assessed as inhibition of seed respiration during germination after 24 hr; type: functional, organism-based
Outline: (§1)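 Oxygen uptake of germinating seeds measured polarographically with a Clark-type electrode at 25 °C in a nonilluminated cell over 5 and 10 min, at several compound concentrations. Expressed as percent of control (100%). Three experiments; RI50 from Probit analysis.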

Lolium multiflorum [2] = experiment: Phytotoxicity against Lolium multiflorum (Italian ryegrass) assessed as inhibition of seed germination at 500 uM after 48 hr; type: functional
Outline: (§2)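 Seeds of uniform size on Whatman No.1 filter paper in 85 mm Petri dishes, wetted with 8 or 10 mL deionized water or test solution (MeOH < 1%); controls got matching water/methanol. Sealed, incubated at 28 °C in the dark, scored at 48 h intervals; germination = 1 mm radicle extrusion. Three replicates.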

Trifolium pratense [3] = experiment: Increase of shoot development during seeding stage in Trifolium pratense (red clover) at 200 uM after 120 hr; type: functional, organism-based
Outline: (§3)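 Petri-dish seedling assay on filter paper wetted with test solution (MeOH < 1%), 28 °C in the dark. Coleoptile/hypocotyl and root lengths of all germinated seeds measured after 120 h, then plants dried to constant weight at 40 °C. Three replicates; 50% inhibitory concentrations by Probit analysis of percent inhibition versus concentration.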

Physalis ixocarpa [4] = experiment: Increase of shoot development during seeding stage in Physalis ixocarpa up to 50 uM after 120 hr; type: functional, organism-based; outline: as §3
Trifolium pratense [5] = experiment: Increase of root development during seeding stage in Trifolium pratense (red clover) at 50 to 300 uM after 120 hr; type: functional, organism-based; outline: as §3
Lactuca sativa [6] = experiment: Increase of root development during seeding stage in Lactuca sativa (lettuce) at 50 to 300 uM after 120 hr; type: functional, organism-based; outline: as §3
Trifolium pratense [7] = experiment: Phytotoxicity against Trifolium pratense (red clover) assessed as inhibition of root development during seeding stage after 120 hr; type: functional, organism-based; outline: as §3
Trifolium pratense [8] = experiment: Phytotoxicity against Trifolium pratense (red clover) assessed as inhibition of shoot development during seeding stage after 120 hr; type: functional, organism-based; outline: as §3
Physalis ixocarpa [9] = experiment: Phytotoxicity against Physalis ixocarpa assessed as inhibition of root development during seeding stage after 120 hr; type: functional, organism-based; outline: as §3
Physalis ixocarpa [10] = experiment: Phytotoxicity against Physalis ixocarpa assessed as inhibition of shoot development during seeding stage after 120 hr; type: functional, organism-based; outline: as §3
Lactuca sativa [11] = experiment: Phytotoxicity against Lactuca sativa (lettuce) assessed as inhibition of root development during seeding stage after 120 hr; type: functional, organism-based; outline: as §3
Lactuca sativa [12] = experiment: Phytotoxicity against Lactuca sativa (lettuce) assessed as inhibition of shoot development during seeding stage after 120 hr; type: functional, organism-based; outline: as §3
Lolium multiflorum [13] = experiment: Phytotoxicity against Lolium multiflorum (Italian ryegrass) assessed as inhibition of root development during seeding stage after 120 hr; type: functional, organism-based; outline: as §3
Lolium multiflorum [14] = experiment: Phytotoxicity against Lolium multiflorum (Italian ryegrass) assessed as inhibition of shoot development during seeding stage after 120 hr; type: functional, organism-based; outline: as §3
Trifolium pratense [15] = experiment: Phytotoxicity against Trifolium pratense (red clover) assessed as inhibition of seed germination after 48 hr; type: functional; outline: as §2
Lolium multiflorum [16] = experiment: Phytotoxicity against Lolium multiflorum (Italian ryegrass) assessed as inhibition of seed respiration during germination at 300 to 500 uM after 24 hr; type: functional, organism-based; outline: as §1
Lolium multiflorum [17] = experiment: Increase of seed respiration during germination in Lolium multiflorum (Italian ryegrass)at 30 uM; type: functional, organism-based; outline: as §1
Trifolium pratense [18] = experiment: Phytotoxicity against Trifolium pratense (red clover) assessed as inhibition of seed respiration during germination after 24 hr; type: functional, organism-based; outline: as §1
Lactuca sativa [19] = experiment: Phytotoxicity against Lactuca sativa (lettuce) assessed as inhibition of seed respiration during germination after 24 hr; type: functional, organism-based; outline: as §1
Lolium multiflorum [20] = experiment: Phytotoxicity against Lolium multiflorum (Italian ryegrass) assessed as inhibition of seed respiration during germination after 24 hr; type: functional, organism-based; outline: as §1
Physalis ixocarpa [21] = experiment: Phytotoxicity against Physalis ixocarpa assessed as inhibition of seed germination after 48 hr; type: functional; outline: as §2
Lactuca sativa [22] = experiment: Phytotoxicity against Lactuca sativa (lettuce) assessed as inhibition of seed germination after 48 hr; type: functional; outline: as §2
Lolium multiflorum [23] = experiment: Phytotoxicity against Lolium multiflorum (Italian ryegrass) assessed as inhibition of seed germination after 48 hr; type: functional; outline: as §2
[24] = system: Lolium multiflorum (ryegrass); experiment: Phytotoxicity against Lolium multiflorum (ryegrass) assessed as inhibition of seed germination at 500 uM after 48 hr

Compound: C=C(C)[C@H]1Cc2c(ccc(C(C)=O)c2OC(C)=O)O1 [4-ACETYL TREMETONE]
- I50 (Physalis ixocarpa [1]): inactive
- inhibition at 500 µM (Lolium multiflorum [2]): 30%
- Activity (Trifolium pratense [3]): Active
- Activity (Physalis ixocarpa [4]): Active
- Activity (Trifolium pratense [5]): Active
- Activity (Lactuca sativa [6]): Active
- pIC50 (Trifolium pratense [7]; read-out: I50): 4.35
- pIC50 (Trifolium pratense [8]; read-out: I50): 4.35
- pIC50 (Physalis ixocarpa [9]; read-out: I50): 4.15
- pIC50 (Physalis ixocarpa [10]; read-out: I50): 4.18
- pIC50 (Lactuca sativa [11]; read-out: I50): 4.06
- pIC50 (Lactuca sativa [12]; read-out: I50): 4.05
- pIC50 (Lolium multiflorum [13]; read-out: I50): 4.09
- pIC50 (Lolium multiflorum [14]; read-out: I50): 4.06
- GI50 (Trifolium pratense [15]): 40 µM
- Activity (Lolium multiflorum [16]): Active
- Activity (Lolium multiflorum [17]): Active
- I50 (Trifolium pratense [18]): inactive
- I50 (Lactuca sativa [19]): inactive
- I50 (Lolium multiflorum [20]): inactive
- GI50 (Physalis ixocarpa [21]): 55.2 µM
- GI50 (Lactuca sativa [22]): 85.5 µM
- GI50 (Lolium multiflorum [23]): 79.9 µM
- inhibition at 500 µM [24]: 30%

Compound: CC(=O)c1ccc(O[C@@H]2O[C@H](CO)[C@@H](O)[C@H](O)[C@H]2O)cc1 [PICEIN]
- I50 (Physalis ixocarpa [1]): inactive
- inhibition at 500 µM (Lolium multiflorum [2]): 30%
- Activity (Trifolium pratense [3]): Active
- Activity (Physalis ixocarpa [4]): Active
- Activity (Trifolium pratense [5]): Active
- Activity (Lactuca sativa [6]): Active
- I50 (Trifolium pratense [7]): inactive
- I50 (Trifolium pratense [8]): inactive
- I50 (Physalis ixocarpa [9]): inactive
- I50 (Physalis ixocarpa [10]): inactive
- I50 (Lactuca sativa [11]): inactive
- I50 (Lactuca sativa [12]): inactive
- I50 (Lolium multiflorum [13]): inactive
- I50 (Lolium multiflorum [14]): inactive
- GI50 (Trifolium pratense [15]): inactive
- Activity (Lolium multiflorum [16]): Active
- Activity (Lolium multiflorum [17]): Active
- I50 (Trifolium pratense [18]): inactive
- I50 (Lactuca sativa [19]): inactive
- I50 (Lolium multiflorum [20]): inactive
- GI50 (Physalis ixocarpa [21]): inactive
- GI50 (Lactuca sativa [22]): inactive
- GI50 (Lolium multiflorum [23]): inactive
- inhibition at 500 µM [24]: 30%
